NR3A LBD binder: modulates the human NR3A ligand-binding domain. 340,000 tested, 2.5% active. NR3A LBD differential scanning fluorimetry, Tm shift; 0% = protein alone, 100% = glycine-bound protein. Tm shift relative to glycine control, % at 25 µM;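 active means melting temperature shift of at least 10% of the positive control shift, at one fixed dose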
EBV gp42 inh: inhibitors of Epstein-Barr virus glycoprotein 42; Q1HVG2; Fluorescence polarization binding assay, mP read-out; inhibition, % (tested at 21.74 µM); 220,000 tested, 0.42% active; AID 1085; in the data active means inhibition above about 50%
Target sequence (Q1HVG2 whole entry, looked up): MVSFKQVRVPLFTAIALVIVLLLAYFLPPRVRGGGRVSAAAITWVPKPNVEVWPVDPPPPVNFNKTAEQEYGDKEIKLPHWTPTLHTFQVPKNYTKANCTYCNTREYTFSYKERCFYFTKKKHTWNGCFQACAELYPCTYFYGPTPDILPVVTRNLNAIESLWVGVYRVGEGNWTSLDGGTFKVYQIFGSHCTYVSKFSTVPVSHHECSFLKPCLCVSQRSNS
CHOP inh: inhibitors of CHOP induction in ER stress response; CHO-K1 CHOP-promoter luciferase, tunicamycin-induced, 15-18 h; inhibition, % at 10 µM; 220,000 tested, 3.8% active; AID 2732;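 active means compounds that reduced the stress-induced luciferase reporter signal by more than about 70% of percent inhibition, limit read from the data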;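 further: 0% = tunicamycin plus vehicle and 100% = wells without tunicamycin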
Tb MetRS inh: Trypanosoma brucei MetRS inhibition; purified T. brucei MetRS, ATP depletion, Kinase-Glo luminescence; inhibition, % at 11.9 µM; 360,000 tested, 0.4% active;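 active means inhibition above a per-plate cutoff of the control wells' mean inhibition plus 3 SD, cut at about 5.5% in these data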;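 further: 0% = DMSO wells median and 100% = median of wells with control inhibitor compound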
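technique = Kinase-Glo luminescence, ATP depletion format | system = purified MetRS (methionyl-tRNA synthetase) enzyme from Trypanosoma brucei | timing = 15 min preincubation, 2 h reaction, all 25 °C | evaluation = percent inhibition versus plate control medians | dosing = single dose, 11.9 µM final nominal, 0.9% final DMSO | also added = substrates ATP, L-methionine and bulk Escherichia coli tRNA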
WT yeast gro inh: growth inhibition of WT yeast, mitochondrial fusion screen | mitochondrial fusion phenotypic screen, WT strain | inhibition, % at 10 µM | 190,000 tested, 2.1% active | AID 1362; in the data active means inhibition above about 58%; tested in S. cerevisiae
MPTP block: blocks calcium-induced mitochondrial swelling; isolated mouse mitochondria, Ca2+ swelling absorbance, 30 min; AID 602449; 360,000 tested, 1.4% active; inhibition, % at 10 µM;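 active means inhibition of 50% or more, scaled per plate between neutral and stimulator controls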;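 further: 0% = DMSO wells given calcium and 100% = 1 mM EGTA wells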
* hit, by the source's call; . = not tested or not shown. The list is not random: actives were taken first. Their share in the collection is about 6.4%.

SMILES | NR3A LBD binder | EBV gp42 inh | CHOP inh | Tb MetRS inh | WT yeast gro inh | MPTP block
c1ccc2c(c1)cnc1ccccc12 | -2 | -12 | -7 | -1 | . | 4
CCOC(=O)C1CCN(c2ccc([N+](=O)[O-])cc2S(=O)(=O)N2CCOCC2)CC1 | -2 | . | . | 0 | . | -1
O=C(NCCCN1CCOCC1)c1ccc(-n2nc(C(F)(F)F)cc2-c2cccs2)cc1 | -1 | -2 | 76* | -1 | . | -1
OC(CSc1c(Cl)cccc1Cl)CN1CCN(c2ccc(F)cc2)CC1 (configuration not stated) | -13 | -13 | 88* | -1 | 58 | 2
CS(=O)(=O)Nc1ccc(C(=O)NCc2cccnc2)cc1 | 0 | -16 | 8 | 0 | -10 | 0
CC(=O)c1cccc(NC(=O)/C=C/c2ccc(S(=O)(=O)N3CCOCC3)cc2)c1 | 5 | . | . | 0 | . | -2
O=c1[nH]c(/C=C/c2ccc(Br)cc2)nc2ccccc12 | -2 | . | . | -1 | . | 4
COc1ccc(C2=Nn3c(nnc3-c3ccccc3F)SC2)cc1OC1CCCC1 | -4 | . | . | 0 | . | 0
C/C(=N/NC(=O)CNC(=O)c1cccs1)c1ccc(Cl)cc1 | 21* | . | . | -1 | . | 0
COc1ccccc1OCCCOc1ccc(/C=C2\SC(=O)NC2=O)cc1OC | -5 | . | . | 0 | . | 2
Nc1nc(CN2CCN(c3ccccc3)CC2)nc(N2CCCc3ccccc32)n1 | 1 | -13 | 16 | 0 | 51 | -2
CN(C)/C=C1\N=C(c2ccccc2)OC1=O | -1 | -5 | 9 | -1 | 12 | 0
C=CCN1C(=O)/C(=C\C=C2\N(C)c3ccccc3C2(C)C)SC1=S | -3 | 90* | 45 | -1 | 17 | 22
CCCn1cnc2cc(NCc3ccccn3)ccc21 | 0 | -13 | 25 | 0 | 10 | 2
CS(=O)(=O)Nc1ccccc1-c1cccc2nccn12 | . | . | . | 0 | . | -2
CC(=O)Cc1nsc(NC(=O)c2ccc(-c3cc(Cl)ccc3Cl)o2)n1 | -1 | 4 | 1 | -1 | 71* | 31
CCCCCCC1CC(CCC(=O)Nc2ccc([N+](=O)[O-])cc2)C(=O)O1 (configuration not stated) | 0 | -5 | 84* | -1 | 1 | -2
Cn1c(=O)c2c(nc(Oc3ccc4c(c3)OCO4)n2Cc2ccc(Cl)cc2)n(C)c1=O | 3 | -13 | 13 | -1 | 15 | 0
CC1(C)Cc2c(cnn2-c2ccccc2)-c2c1c1ccccc1n2CC(O)CBr (configuration not stated) | -6 | -11 | 95* | 0 | 18 | 2
CSc1ccccc1NC(=O)CN(C)CC(=O)Nc1ccccc1N1CCOCC1 | 0 | -10 | -6 | 0 | -9 | -1
Cc1cnc(NC(=O)c2sc3ccccc3c2Cl)s1 | 20* | -9 | -4 | -1 | -3 | 2
CC(C)C1C(c2ccccc2)N(C)C(c2ccccc2)CC1(O)c1ccccc1 (configuration not stated) | -8 | 10 | 73* | -1 | 63 | 3
O=Cc1ccc(OC(=O)c2cc(Cl)nc3ccccc23)cc1 | 2 | -7 | 85* | -1 | -9 | -2
CC(=O)Nc1ccc(-c2csc(Nc3ccc(Cl)cn3)n2)cc1 | 26* | -3 | -9 | 0 | 19 | 1
Cc1cccc(NC(=S)N/N=C/C(C)c2ccccc2)c1C (configuration not stated) | -2 | -4 | -10 | -1 | 19 | 0
SMILES | NR3A LBD binder | EBV gp42 inh | CHOP inh | Tb MetRS inh | WT yeast gro inh | MPTP block
CC(C)S(=O)(=O)c1csc(C(=O)NNC(=O)Nc2ccccc2)c1Cl | -1 | . | . | 0 | . | 2
CCOc1ccc(S(=O)(=O)N2CCC(C(=O)N3CCN(C)CC3)CC2)cc1Cl | -1 | . | . | 0 | . | 1
OCCN1CCN(c2nc(-c3ccccc3O)nc3ccccc23)CC1 | 19* | . | . | -2 | . | 0
Cc1nnc(SCC(=O)N2CCCCCC2)n(N)c1=O | 0 | -11 | -6 | -1 | 0 | 3
CCCn1c(SCC(=O)NC2CCCCC2)nnc1-c1cccnc1 | -5 | . | . | 0 | . | -1
CCNC(=S)N(Cc1ccc(OC)cc1)C1CC(=O)N(c2ccc(OCC)cc2)C1=O (configuration not stated) | 18* | 9 | 73* | 0 | 15 | -3
O=C(CC(c1ccccc1)c1ccccc1)Nc1ccc(Cl)cn1 | -4 | 0 | 78* | 0 | 29 | 0
CCC(=O)Nc1ccc(NC(=O)CSc2nc3cc4c(cc3cc2C)CCC4)cc1 | 0 | -2 | 94* | 0 | -2 | 4
CCc1noc(C)c1C(=O)Nc1ccc(S(=O)(=O)N2CCCC(C)C2)cc1 (configuration not stated) | -1 | . | . | 0 | . | -2
Cc1ccc(-n2c(C3CC3c3ccc(Cl)cc3)n[nH]c2=S)cc1 (configuration not stated) | -4 | -1 | 40 | 0 | 24 | 0
O=c1cc(C(F)(F)F)nc(-c2ccccc2OC(F)(F)F)[nH]1 | -1 | -2 | -12 | 1 | . | 2
Cc1ccc(CNCC(O)(c2ccc(F)cc2)c2ccc(F)cc2)cc1 | -1 | -14 | 86* | 0 | 32 | 6
COc1ccc(C2=NN(C(=O)c3cccs3)C(c3ccccc3O)C2)cc1 (configuration not stated) | 5 | -29 | 62 | -1 | 85* | 8
CC(C)OC(=O)c1c(NC(=O)Cn2cnc([N+](=O)[O-])n2)sc2c1CCCC2 | -7 | 25 | 93* | 0 | 11 | 0
Cc1cccc(N2C(=O)CC(Sc3nc(C)c4c(n3)CCCC4)C2=O)c1 (configuration not stated) | 0 | 8 | -2 | -2 | -2 | 0
CCOC(=O)c1nnn(-c2nc(N3CCCC3)nc(N3CCCC3)n2)c1-c1ccccc1 | -2 | -15 | 89* | 0 | 22 | 7
CCOc1nc(NC2CCCCC2)nc(NC(C)(C)C)n1 | -2 | -10 | 28 | 0 | 58* | 1
CCOc1ccccc1OCCOc1ccccc1CC | 3 | -17 | 76* | -1 | 13 | 0
Cc1ccc2oc(-c3ccc(NC(=O)c4ccncc4)cc3O)nc2c1 | 33* | -2 | -17 | -1 | 9 | -1
Cc1nc(-c2cccc(NC(=O)c3ccc(-n4cccn4)cc3)c2)cs1 | 16* | . | . | 0 | . | -1
Cc1nc(Cl)sc1C(=O)Nc1ccc(C(C)(C)C)cc1 | -3 | . | . | -1 | . | 0
CC(=O)N(C(C)=O)n1c(/C=C/c2cccc([N+](=O)[O-])c2)nc2ccccc2c1=O | 0 | 0 | 93* | 0 | -4 | -2
